Values joined by “and” are separate entries in the source; they are usually repeats but may differ in a detail not shown here. Equal entries are not always repeated. Active and inactive are the calls of the source. The rule behind the calls is not given here.
How the values were obtained:
[1] = system: Rattus norvegicus; experiment: Antihypertensive activity as percentage fall in systolic blood pressure in spontaneously hypertensive rats after a period of 3 hr for a dose of 50 mg/kg po; NS=Not significant; type: functional, organism-based; set-up: dose 50 mg/kg; settings: Artery
In short: (§1)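 Male Okamoto-Aoki SHR, trained, in groups of four matched for systolic pressure, with a concurrent vehicle control group. Oral dosing on two consecutive mornings, in water as solution or suspension at 0.1 mL/10 g. On day 2 rats were restrained at 30.0 ± 1.0 °C. Tail-cuff systolic pressure, four traces per rat, read at each hour. Per cent fall versus control; 1-tail t test, p ≤ 0.05.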

[2] = system: Rattus norvegicus; experiment: The antihypertensive activity as percentage fall in systolic blood pressure in spontaneously hypertensive rats after a period of 4 hr for a dose of 50 mg/kg po
[3] = system: Rattus norvegicus; experiment: The antihypertensive activity as percentage fall in systolic blood pressure in spontaneously hypertensive rats after a period of 3 hr for a dose of 50 mg/kg po
[4] = system: Rattus norvegicus; experiment: Antihypertensive activity as percentage fall in systolic blood pressure in spontaneously hypertensive rats after a period of 4 hr for a dose of 50 mg/kg po; NS=Not significant; type: functional, organism-based; set-up: dose 50 mg/kg; settings: Artery; in short: as §1
[5] = system: Rattus norvegicus; experiment: The antihypertensive activity as percentage fall in systolic blood pressure in spontaneously hypertensive rats after a period of 2 hr for a dose of 50 mg/kg po
[6] = system: Rattus norvegicus; experiment: Antihypertensive activity as percentage fall in systolic blood pressure in spontaneously hypertensive rats after a period of 2 hr for a dose of 50 mg/kg po; NS=Not significant; type: functional, organism-based; set-up: dose 50 mg/kg; settings: Artery; in short: as §1
[7] = system: Rattus norvegicus; experiment: The antihypertensive activity as percentage fall in systolic blood pressure in spontaneously hypertensive rats after a period of 1 hr for a dose of 50 mg/kg po
[8] = Distribution coefficient between 1-Octanol and phosphate buffer at pH7.4; type: physicochemical; settings: 1-octanol/phosphate buffer, pH 7.4
In short: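 Octanol/buffer distribution measured at pH 7.4 in phosphate with sodium chloride. Either HPLC (0.004 M) or shake flask.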

[9] = system: Rattus norvegicus; experiment: Antihypertensive activity as percentage fall in systolic blood pressure in spontaneously hypertensive rats after a period of 1 hr for a dose of 50 mg/kg po; NS=Not significant; type: functional, organism-based; set-up: dose 50 mg/kg; settings: Artery; in short: as §1
[10] = system: Rattus norvegicus; experiment: Antihypertensive activity as percentage fall in systolic blood pressure in spontaneously hypertensive rats after a period of 3 h for a dose of 50 mg/kg; type: functional, organism-based; set-up: dose 50 mg/kg; settings: Artery
In short: (§2)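 Male Okamoto-Aoki SHR, trained, in groups of four matched for mean systolic pressure; one group per run received water vehicle. Oral dosing in water (0.1 mL per 10 g) on two consecutive mornings. After the day-2 dose, rats were restrained at 30.0 ± 1.0 °C. Systolic pressure was read by tail cuff (inflated to 300 mmHg, first pulse) at 1–4 h. % fall is versus the untreated control group, by 1-tail t test (p ≤ 0.05).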

[11] = system: Rattus norvegicus; experiment: Antihypertensive activity as percentage fall in systolic blood pressure in spontaneously hypertensive rats after a period of 2 hr for a dose of 50 mg/kg; type: functional, organism-based; set-up: dose 50 mg/kg; settings: Artery; in short: as §2
[12] = system: Rattus norvegicus; experiment: Antihypertensive activity as percentage fall in systolic blood pressure in spontaneously hypertensive rats after a period of 4 hr for a dose of 50 mg/kg; type: functional, organism-based; set-up: dose 50 mg/kg; settings: Artery; in short: as §2
[13] = system: Rattus norvegicus; experiment: Antihypertensive activity as percentage fall in systolic blood pressure in spontaneously hypertensive rats after a period of 1 hr for a dose of 50 mg/kg; type: functional, Artery; in short: as §2
[14] = system: Rattus norvegicus; experiment: Percentage fall in systolic blood pressure in spontaneously hypertensive rats after 3 h following 50 mg/kg p.o.; type: functional, Artery; settings: route oral; in short: as §2
[15] = system: Rattus norvegicus; experiment: The antihypertensive activity as percentage fall in systolic blood pressure in spontaneously hypertensive rats after a period of 1 hr for a dose of 25 mg/kg po; type: functional, Artery; in short: as §2
[16] = system: Rattus norvegicus; experiment: The antihypertensive activity as percentage fall in systolic blood pressure in spontaneously hypertensive rats after a period of 2 hr for a dose of 25 mg/kg po; NS=Not significant; type: functional, organism-based; set-up: dose 25 mg/kg; settings: Artery; in short: as §2
[17] = system: Rattus norvegicus; experiment: The antihypertensive activity as percentage fall in systolic blood pressure in spontaneously hypertensive rats after a period of 4 hr for a dose of 25 mg/kg po; NS=Not significant; type: functional, organism-based; set-up: dose 25 mg/kg; settings: Artery; in short: as §2
[18] = system: Rattus norvegicus; experiment: Percentage fall in systolic blood pressure in spontaneously hypertensive rats after 2 hr following 50 mg/kg p.o.; type: functional, Artery; settings: route oral, 50 mg/kg; in short: as §2
[19] = system: Rattus norvegicus; experiment: The antihypertensive activity as percentage fall in systolic blood pressure in spontaneously hypertensive rats after a period of 3 hr for a dose of 25 mg/kg po; NS=Not significant; type: functional, organism-based; set-up: dose 25 mg/kg; settings: Artery; in short: as §2

| Compound | Decrease in blood pressure [1] | Decrease in blood pressure [2] [%] | Decrease in blood pressure [3] [%] | Decrease in blood pressure [4] | Decrease in blood pressure [5] [%] | Decrease in blood pressure [6] | Decrease in blood pressure [7] [%] | logD [8] | Decrease in blood pressure [9] | Decrease in blood pressure [10] | Decrease in blood pressure [11] | Decrease in blood pressure [12] | Decrease in blood pressure [13] [%] | Decrease in blood pressure [14] [%] | Decrease in blood pressure [15] [%] | Decrease in blood pressure [16] | Decrease in blood pressure [17] | Decrease in blood pressure [18] | Decrease in blood pressure [19] |
| --- | --- | --- | --- | --- | --- | --- | --- | --- | --- | --- | --- | --- | --- | --- | --- | --- | --- | --- | --- |
| CN1CC2(CCN(CCc3c[nH]c4ccccc34)CC2)OC1=O | inactive | 9 | 8 | inactive | 18 | inactive | 23 | 1.73 | inactive | – | – | – | – | – | – | – | – | – | – |
| CCN1CC2(CCN(CCc3c[nH]c4ccccc34)CC2)OC1=O | – | – | – | – | – | – | – | 1.92 | inactive | Not significant | Not significant | Not significant | – | – | – | – | – | – | – |
| CC(C)N1CC2(CCN(CC(O)C3COc4ccccc4O3)CC2)OC1=O (configuration not stated) | – | – | – | – | – | – | – | 2.05 | – | – | – | – | 26 | 16 | 14 | inactive | inactive | 20% and 16% | inactive |

— ChEMBL document CHEMBL1121744, “Synthesis and antihypertensive activity of a series of 8-substituted 1-oxa-3,8-diazaspiro[4.5]decan-2-ones” (J Med Chem, 1981)
